Compound activity: PubChem, The Scripps Research Institute Molecular Screening Center
Sampled rows, rich in hits. Any-hit rate of the full collection: about 2.5%.
PAD4 FP inh: PAD4 (human) enzyme inhibition. Q9UM07. recombinant PAD4, RCA probe fluorescence polarization. inhibition, % at 6.36 µM. 330,000 compounds, 0.41% hits;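 active = percent inhibition above a cutoff equal to the mean of all tested compounds plus 3 SD, cut at about 15% in these data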;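 note: 0% = PAD4 with RCA probe and DMSO and 100% = probe without PAD4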
Target sequence (Q9UM07 whole entry, looked up): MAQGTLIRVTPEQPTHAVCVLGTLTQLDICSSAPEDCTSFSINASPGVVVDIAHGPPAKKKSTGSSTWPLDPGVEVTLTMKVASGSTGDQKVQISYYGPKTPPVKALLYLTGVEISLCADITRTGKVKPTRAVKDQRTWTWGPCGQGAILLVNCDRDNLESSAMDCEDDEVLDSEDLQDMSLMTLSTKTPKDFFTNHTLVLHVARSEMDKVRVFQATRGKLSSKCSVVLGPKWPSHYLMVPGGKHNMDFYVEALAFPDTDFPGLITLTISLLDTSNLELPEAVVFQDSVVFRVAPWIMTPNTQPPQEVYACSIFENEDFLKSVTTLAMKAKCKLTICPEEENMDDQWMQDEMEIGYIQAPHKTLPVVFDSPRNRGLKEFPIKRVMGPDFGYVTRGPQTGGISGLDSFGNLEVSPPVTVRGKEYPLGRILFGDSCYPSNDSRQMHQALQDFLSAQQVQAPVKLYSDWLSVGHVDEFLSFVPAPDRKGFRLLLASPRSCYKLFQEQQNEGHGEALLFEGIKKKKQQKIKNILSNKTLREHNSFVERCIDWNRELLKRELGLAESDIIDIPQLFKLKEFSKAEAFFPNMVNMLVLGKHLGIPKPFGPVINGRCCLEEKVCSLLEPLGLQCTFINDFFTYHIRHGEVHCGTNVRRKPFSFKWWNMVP
TDP2 inh: TDP2 (human) inhibition, absorbance primary screen. O95551. 370,000 compounds, 0.34% hits. inhibition, % at 12.8 µM. recombinant TDP2, T5PNP hydrolysis, p-nitrophenol absorbance 415 nm;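 active = inhibition above the mean of all tested compounds plus 3 SD, set per campaign, cut at about 25% in these data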;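 note: 0% = DMSO with enzyme and 100% = buffer with substrate but no TDP2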
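Evaluation: % inhibition relative to enzyme-containing and enzyme-free wells. Material: recombinant human TDP2. Benchmarks: enzyme-free and DMSO wells. Timing: enzyme reaction with compound for 2 h at 37 °C. Compound dosing: 12.8 µM only. Measured by: p-Nitrophenol epi absorbance. Reagent: T5PNP substrate at 5 mM, a TopII-DNA adduct mimic. Replication: single well per compound.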
GSTO1 inh: blocks human GSTO1 in RBBP9 counter-screen | P78417 | recombinant GSTO1, activity-based probe fluorescence polarization | inhibition, % at 5.96 µM | 300,000 compounds, 1.1% hits;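 active = inhibition above the campaign mean inhibition plus 3 SD, cut at about 35% in these data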;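 note: 0% = GSTO1-1 with DMSO and 100% = wells lacking GSTO1-1 enzyme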
CTSL1 counter: cathepsin L1 inhibition, PFM18AAP counter-screen | recombinant F. hepatica cathepsin L1, Z-Leu-Arg-MCA fluorescence | inhibition, % at 5.96 µM | 300,000 compounds, 0.49% hits | AID 1906;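 active = inhibition above the mean of all tested compounds plus 3 SD, set per screening campaign, cut at about 17% in these data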;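 note: 0% = plate median of test compound wells and 100% = 1 µM Z-Phe-Ala-diazomethylketone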
PRMT1 inh: PRMT1 (human) inhibition, primary screen. Q99873. recombinant PRMT1, activity-based probe fluorescence polarization. inhibition, % at 2.79 µM. 370,000 compounds, 1.3% hits. AID 652257;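 active = inhibition above about 21% made by adding two undisclosed values, limit read from the data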
PRMT1 confirm: confirmation of human PRMT1 inhibitors. shares compounds with PRMT1 inh. inhibition, % at 2.79 µM. recombinant His-PRMT1, activity-based probe fluorescence polarization. 3,300 compounds, 42% hits;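 active = mean inhibition across replicates above the hit cutoff derived for the earlier primary screen, cut at about 22% in these data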
Numbers without * were called inactive; · = no result given.

SMILES	PAD4 FP inh	TDP2 inh	GSTO1 inh	CTSL1 counter	PRMT1 inh	PRMT1 confirm
CCN=C1SC(C(=O)Nc2cccc(C)c2)CC(=O)N1CC (centres undefined)	5	-12	2	12	7	·
Cc1ccc(NS(=O)(=O)c2cc(NC(=O)c3ccc4c(c3)NC(=O)CS4)ccc2C)c(C)c1	-2	-3	-2	0	34*	23*
O=C1OC(c2ccccc2)=N/C1=C\C=C\c1ccco1	-1	7	11	10	26*	7
COc1ccc(N2CCN(C(=O)c3cc(N4C(=O)C5C6CCC(C6)C5C4=O)ccc3Cl)CC2)cc1 (centres undefined)	-2	6	0	7	36*	-1
CCC[C@H]1[C@@H](NCc2cccs2)CC[C@@]23CCCN2C(=O)CCC[C@@H]13	·	-13	·	·	-7	·
Cc1ccc(-n2sc3cc(F)ccc3c2=O)c(C)c1	·	9	·	·	92*	81*
O=C(O)CCc1ccc(-c2ccc(Br)cc2)o1	-2	7	17	-5	62*	62*
Cc1cccc(CN2CCN(C(C)C(=O)NC(C)c3ccccc3)CC2)c1 (centres undefined)	-2	3	-9	0	8	·
O=c1cc(-c2ccccc2)oc2cc(O)c(O)c(O)c12	-8	7	·	·	20	·
Cc1ccc(/C=C/C(=O)NCc2ccco2)o1	-2	14	-3	12	13	·
O=C(Nc1nc(=O)c2ccccc2s1)c1ccc(Cl)cc1	1	-3	-5	3	32*	1
O=C(O)c1ccc(S(=O)(=O)c2ccc([N+](=O)[O-])cc2[N+](=O)[O-])cc1	5	-1	25	0	30*	27*
Brc1ccc2nc(-c3ccco3)c(Cc3ccsc3)n2c1	·	-1	·	·	36*	34*
CCOC(=O)Cn1cc(CN2C(C(=O)OC)CN(C3CCCC3)CCS2(=O)=O)nn1 (centres undefined)	·	-16	·	·	-1	·
O=C(c1cccc(F)c1)N1CCCC(c2nc(-c3cccs3)no2)C1 (centres undefined)	·	-4	·	·	0	·
O=C(NC1CCCCC1)C(c1cccc2ccccc12)n1c(=O)c(-c2ccco2)nc2ccccc21 (centres undefined)	·	9	·	·	29*	19
O=C1CCCC(=O)C1CS(=O)(=O)c1ccccc1	-2	5	-4	2	44*	27*
Cc1ccc(S(=O)(=O)Nc2cccc(C(=O)NCC(C)(C)N3CCOCC3)c2)cc1F	0	-9	9	-4	3	·
COc1ccc(NC(=O)CSc2nnc(-c3cc(C)[nH]n3)n2N)cc1	3	-2	0	-5	2	·
FC(F)(F)c1nc(=S)c2ccccc2[nH]1	·	-7	·	·	33*	25*
COc1ccc(NC(=O)CSc2nnnn2C2CC2)cc1S(=O)(=O)N1CCOCC1	6	3	·	·	38*	-2
CCCn1c(NC(=O)c2ccccc2)nc(Cc2ccccc2)c1Cc1ccccc1	·	-1	·	·	-3	·
CCCc1cc(=O)[nH]c(SCC(=O)Nc2ccc(N3CCCCC3)cc2)n1	2	-4	·	·	49*	-1
CC(=O)c1c(N2CCN(C)CC2)nc(=S)n(Cc2ccccc2)c1C	-1	7	2	-3	39*	-5
CCOC(=O)c1c(-c2ccc(C)o2)csc1NC(=O)CSc1nnc(C)s1	-9	10	6	2	63*	15
SMILES	PAD4 FP inh	TDP2 inh	GSTO1 inh	CTSL1 counter	PRMT1 inh	PRMT1 confirm
O=C(Nc1cccc(N=Cc2cc(Br)cc(Br)c2O)c1)c1ccco1	-4	8	9	-2	2	·
CCC(=O)OCC(=O)N=c1sccn1Cc1ccccc1Cl	-1	0	5	-7	2	·
CCCCCCCCN1CN2Cc3ccc(C)cc3C2CS1(=O)=O (centres undefined)	·	3	·	·	4	·
S=C(NC1CC1)SCc1ccco1	-2	1	·	·	48*	12
NS(=O)(=O)c1cccc2c1c([N+](=O)[O-])cc1nc(O)c(O)nc12	-5	8	7	8	26*	27*
C=CCN1CCc2nc(N)sc2CC1	·	3	·	·	61*	11
C=CCN(CC#CC(=C)C)Cc1ccc(OC)cc1OC	·	-3	·	·	0	·
C=CCN1[C@H](C#N)[C@@H](c2ccc(C#Cc3cccc(OC)c3)cc2)[C@H]1CO	·	9	·	·	1	·
O=C1CC(N2CCCCCC2)C(=O)N1c1ccc(F)cc1 (centres undefined)	-5	3	0	4	41*	29*
COc1ccc(C=Cc2ccc3ccccc3n2)c(OC)c1	·	-14	·	·	147*	7
O=C(NNc1nc2cc3c(cc2s1)OCCO3)c1ccc(F)cc1	-4	0	-5	-3	33*	-1
CCOc1ccc(NS(=O)(=O)c2ccc(C(=O)NCC3(N4CCCCC4)CCCCC3)cc2)cc1	-7	16	9	11	-3	·
Cn1c(=O)c2cc(S(=O)(=O)N3CCN(c4ccc(F)cc4)CC3)ccc2n(C)c1=O	·	-2	·	·	-1	·
C(=N\N1CCOCC1)/c1cn(-c2ccccc2)nc1-c1ccccc1	-4	4	0	-1	96*	-2
CCOC(=O)[C@H]1[C@H]2COc3ccccc3[C@@H]2N2C(=O)CN(Cc3ccc(C)cc3)C(=O)[C@@]12C	2	-7	·	·	50*	8
O=C(CSc1ncnc2sc3c(c12)CCCC3)NC1CCS(=O)(=O)C1 (centres undefined)	-2	0	·	·	7	·
N#CCc1c(C#N)c(N)nc(Nc2ccccc2)c1C#N	-2	3	7	1	40*	-1
Oc1cccc(Nc2c3ccccc3nc3ccccc23)c1	-13	7	13	3	7	·
O=C1OC(c2ccccc2)=N/C1=C\C=C\c1ccccc1[N+](=O)[O-]	-5	4	3	7	1	·
N#Cc1c([N+](=O)[O-])cc([N+](=O)[O-])cc1S(=O)(=O)Cc1ccccc1	-1	-3	·	·	72*	61*
O=C(O)CCc1ccc(-c2cccs2)n1CCC(=O)O	-3	8	-1	-1	16	·
O=c1c(-c2ccco2)nc2ccccc2n1C(c1ccccn1)c1nc2ccccc2[nH]1 (centres undefined)	·	5	·	·	57*	12
CC(=O)c1sc2nsc(SCCN3CCCCC3)c2c1N	-1	-9	29	-1	27*	4
Cc1ccc2c(c1)C1CS(=O)(=O)N(C3CCCC3)C(=O)N1C2 (centres undefined)	·	-3	·	·	-1	·
CC1=C(C(=O)N2CCCCCC2)CC(CC(=O)NC2CCCC2)C(=O)N1Cc1ccc(C(C)(C)C)cc1 (centres undefined)	·	2	·	·	0	·
COc1ccc(OC)c(C(=O)CSc2nnc(SCc3cccc4ccccc34)s2)c1	·	-4	·	·	-2	·
CC(=O)N1CCN(c2nc(-c3ccco3)c3c(c2C#N)CC(C)(C)SC3)CC1	-3	0	5	2	46*	5
